Screening data from PubChem.
This is a sample that favours compounds with a hit; in the whole collection about 2.5% have one here.
SIRT5 inh = inhibitors of human sirtuin-5 desuccinylase | Q9NXA8 | Purified SirT5, succinyl-peptide AMC, trypsin-coupled fluorescence | inhibition, % at 15 µM | 330,000 tested, 1.1% active | AID 652115; in the data active means inhibition above about 15%; inconclusive means no clear call, values can overlap the other calls
Target sequence (Q9NXA8 whole entry, looked up): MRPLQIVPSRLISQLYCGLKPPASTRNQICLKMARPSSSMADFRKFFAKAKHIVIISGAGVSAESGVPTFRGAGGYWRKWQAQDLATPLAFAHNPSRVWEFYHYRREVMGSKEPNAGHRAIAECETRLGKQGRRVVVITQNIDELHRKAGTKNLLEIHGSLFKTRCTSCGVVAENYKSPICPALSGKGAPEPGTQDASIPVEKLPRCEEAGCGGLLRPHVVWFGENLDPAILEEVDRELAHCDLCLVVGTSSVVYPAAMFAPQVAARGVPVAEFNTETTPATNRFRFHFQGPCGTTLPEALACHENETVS
miR-122 sensor = blocks miR-122 activity in Huh7 sensor cells. activation (reporter increase), % at 12.5 µM. Huh7 miR-122 Renilla luciferase sensor, 48 h; neutral wells = 0, positive control = 100. 340,000 tested, 0.3% active. AID 602342;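 active means mean replicate activation score at least 90 and every replicate individually at or above 90; inconclusive means only one of the two criteria met; inactive means neither criterion met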;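 further: higher luciferase means less miR-122 activity so hits act as miR-122 inhibitors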
S100A4 inh HTS = blocks human S100A4 binding to myosin IIA peptide; 360,000 tested, 0.14% active; AID 652163; inhibition, % at 10.7 µM; S100A4/TAMRA-MyoIIA peptide fluorescence polarization;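 active means mean inhibition of at least 70% across replicates, with every replicate also reaching that level; inconclusive means mean inhibition reaches 70% but some replicates fall short; inactive means mean inhibition below 70%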
Target sequence (P26447 whole entry, looked up): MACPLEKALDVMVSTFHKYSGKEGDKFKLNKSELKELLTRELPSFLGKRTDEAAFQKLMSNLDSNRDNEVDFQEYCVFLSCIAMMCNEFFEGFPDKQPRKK
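Test system: S100A4 monomer protein. Medium: HEPES buffer with Ca2+, pH 7.2. Reagent: fluorescent myosin IIA peptide, 5 nM. Compound dosing: single-point compound testing. Timing: 5 min between mix addition and reading. Benchmarks: DMSO neutral and TFP positive wells.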
E-selectin induc = E-selectin induction on HUVECs; P16581; HUVEC E-selectin immunofluorescence imaging; normalized: neutral wells 0, TNF-alpha wells 100; activation, % at 7.58 µM; 260,000 tested, 0.37% active; AID 686992;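 active means mean E-selectin-positive cell signal at least 10% of the positive control, reached in at least 60% of replicates, without over 20% cell loss; inconclusive means no rule given, readout overlaps actives, possibly toxicity-flagged; inactive means the rest, including those meeting only one limit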
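assay system = HUVEC, human umbilical vein endothelial cells | input = 3,000 HUVEC seeded per well | medium = EGM-2 growth medium on 0.1% gelatin-coated wells | dosing = one compound dose added by pin transfer | signal = immunofluorescence imaging | read-out basis = % PE-positive cells | control set = TNF-alpha, DMSO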
FGF22 binding = binders of recombinant human FGF22 by thermal shift | Q9HCT0 | SYPRO orange fluorescence; percent of sucrose octasulfate shift, DMSO zero | activity (Tm shift, normalised), % at 9.99 µM | 340,000 tested, 1.5% active;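 active means mean Tm shift, scaled 0 neutral to 100 positive control, at about 1.3% or above, every replicate too, limit read from the data; inconclusive means no clear call, values can overlap the other calls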
Target sequence (Q9HCT0 whole entry, looked up): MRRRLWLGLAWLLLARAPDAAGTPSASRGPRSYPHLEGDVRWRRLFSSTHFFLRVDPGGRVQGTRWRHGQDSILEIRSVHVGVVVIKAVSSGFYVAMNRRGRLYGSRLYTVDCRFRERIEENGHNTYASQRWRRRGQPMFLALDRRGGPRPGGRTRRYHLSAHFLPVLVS
miR-27b qPCR = miR-27b effect in Huh7 as miR-122 inhibitor selectivity check; shares compounds with miR-122 sensor; Huh7 miR-27b levels, qRT-PCR, 48 h; relative miR-27b level (unnormalised ratio), ratio at 35 µM; 35 tested, under 10 active;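 active means compounds lowering miR-27b whose fitted half-maximal dose is at most twice their top tested dose; inconclusive means flat curve with moderate drop, or poor fit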
Hits are given with their value; – = inactive; ? = inconclusive; · = no result shown.

SMILES	SIRT5 inh	miR-122 sensor	S100A4 inh HTS	E-selectin induc	FGF22 binding	miR-27b qPCR
C[C@@H]1CN([C@@H](C)CO)C(=O)c2cc(-c3cccc(C#N)c3)cnc2O[C@@H]1CN(C)Cc1cccnc1	–	–	–	–	–	·
CO[C@H]1CN(C)C(=O)c2cc(NS(C)(=O)=O)ccc2OC[C@H](C)NC[C@H]1C	–	·	–	–	·	·
CC=Cc1ccc2n(c1=O)C[C@@H]1[C@@H](CO)[C@H](C(=O)NCC(F)(F)F)[C@H]2N1C(=O)C1CCCCC1 (mixture of isomers)	–	–	–	–	–	·
O=S(=O)(c1ccc(F)cc1)N1CCCCN2[C@@H](CO)[C@@H](c3ccc(-c4ccccc4)cc3)[C@@H]2C1	–	–	–	–	–	·
S=C(Nc1ccc(Cl)cc1Cl)NC1CCCCC1	·	133	·	·	·	–
O=C(C[C@@H]1CC[C@@H]2[C@H](COC[C@H](O)CN2Cc2ccc(C(F)(F)F)cc2)O1)N1CCc2ccccc2C1	–	–	–	–	–	·
C[C@@H]1CN([C@@H](C)CO)C(=O)c2cccc(NC(=O)c3ccc(-c4nccs4)cc3)c2O[C@@H]1CN(C)Cc1ccccc1	15	–	–	–	–	·
CSc1nsc(SCC(=O)Nc2ccccc2C(=O)O)n1	–	–	–	·	1.5	·
COc1ccc(C(C)(C)C)cc1S(=O)(=O)NCC1CCCO1 (centres undefined)	–	170	–	–	–	–
CC(C)NC(=O)Nc1ccc2c(c1)C(=O)N([C@@H](C)CO)C[C@H](C)[C@@H](CN(C)C(=O)Nc1cccc3ccccc13)O2	–	–	–	·	–	·
Cc1ccc(C)c(S(=O)(=O)Nc2ccc(-n3cnnn3)cc2)c1	·	183	·	·	·	–
CCCNC(=O)Nc1ccc2c(c1)C(=O)N(C)C[C@H](OC)[C@H](C)CN(Cc1ccccc1)[C@H](C)CO2	·	–	·	–	·	·
CCOc1ccc(-n2c(=S)sc3c(=O)n(-c4ccccc4)c(SCC(=O)O)nc32)cc1	–	·	–	–	–	·
Cc1cc(C)c(S(=O)(=O)NC(C)C)c(C)c1-n1cnnn1	–	91	–	·	–	–
C[C@@H]1CN([C@H](C)CO)C(=O)c2cc(NC(=O)C3CC3)ccc2O[C@H]1CN(C)S(=O)(=O)c1cccs1	–	–	–	–	–	·
C[C@@H]1CCCCO[C@H](CN(C)C(=O)NC2CCCCC2)[C@@H](C)CN([C@H](C)CO)C(=O)c2cc(NC(=O)c3ccncc3)ccc2O1	–	–	–	–	–	·
COc1ccc(NC(=O)CN(C)C(=O)C2CC(=O)N(c3ccc4c(c3)OCCO4)C2)cc1 (centres undefined)	–	·	154.1	–	–	·
O=C(Nc1cccc(F)c1)N[C@H]1CC[C@@H](CCNS(=O)(=O)c2cccc(Cl)c2)O[C@@H]1CO	–	·	–	–	–	·
Cc1ccccc1NC(=O)COc1ccccc1C	–	–	–	·	–	·
CCN(CC)C(=O)CN(c1cc2c(cc1OC)oc1ccccc12)S(=O)(=O)c1ccccc1	·	100	·	·	·	–
COc1ccc(S(=O)(=O)NCCN2CCOCC2)c2ccccc12	·	?	·	·	·	–
Cc1ccc(S(=O)(=O)Nc2ccc3c(c2)C(=O)N([C@@H](C)CO)C[C@H](C)[C@@H](CN(C)Cc2ccc(C(=O)Nc4ccccc4N)cc2)OCCCC[C@@H](C)O3)cc1	–	·	–	·	·	·
COc1ccc(CCNC(=O)COC(=O)Cn2cnc3ccccc3c2=O)cc1	–	186	–	·	–	·
CCOc1ccccc1-c1cc(C(=O)N/N=C/c2cccnc2)c2ccccc2n1	–	–	–	·	–	·
COC(=O)c1cc(S(=O)(=O)Nc2cc(OC)cc(OC)c2)cn1C	·	153	–	–	–	–
SMILES	SIRT5 inh	miR-122 sensor	S100A4 inh HTS	E-selectin induc	FGF22 binding	miR-27b qPCR
CC(=O)NC1C(=O)N(CCN2CCOCC2)c2ccc(Cl)cc21 (centres undefined)	–	·	–	–	–	·
CC1CCCCN1C(=O)CCNC(=O)Cn1cnc2ccccc2c1=O (centres undefined)	–	–	–	–	–	·
CC(C)CCNC(=O)c1cccc(S(=O)(=O)N2CCc3ccccc32)c1	·	–	·	·	·	·
COCC(=O)N1CC2(CN(Cc3ccc(OC)cc3)C2)c2c([nH]c3cc(OC)ccc23)[C@@H]1CO	–	·	–	–	–	·
O=C(Nc1ccc2ccccc2c1)c1ccc(Cl)cc1Cl	–	·	–	–	–	–
CCOc1ccc(NC(=O)CN(C)C(=O)C2CC(=O)N(c3ccc4c(c3)OCCO4)C2)cc1OCC (centres undefined)	–	–	–	–	–	·
C/C=C/c1cnc2c(c1)C(=O)N([C@@H](C)CO)C[C@H](C)[C@@H](CN(C)C(=O)Nc1ccc(C(F)(F)F)cc1)O2	–	–	–	–	–	·
COc1ccc(S(=O)(=O)Nc2ccc(OC(F)F)cc2)c2cccnc12	·	·	·	·	·	–
O=C(C1CCC1)N1CC[C@@H]2[C@H](CO)Nc3ccc(C#Cc4ccc(F)cc4)cc3[C@@H]21	–	·	–	34.4	·	·
Cc1cc(S(=O)(=O)NC2CCCCC2)c(C)s1	–	260	–	·	·	–
CC(C)CC#Cc1ccc2c(c1)O[C@H](CN(C)C(=O)c1ccccc1F)[C@@H](C)CN([C@@H](C)CO)S2(=O)=O	–	–	–	–	–	·
O=C(Nc1ccc(Cl)cn1)c1ccc([N+](=O)[O-])o1	–	·	–	–	42.9	·
CC(C)(C)c1cccc(Cn2nnc3ccccc32)c1O	·	·	–	–	–	·
O=S(=O)(c1ccc2c(c1)CCCN2)N1CCC[C@@H]2CCCC[C@H]21	·	·	·	·	·	–
COc1cccc(-c2ccc([C@@H]3[C@@H](CO)N4CCCCN(C(=O)NC(C)C)C[C@@H]34)cc2)c1	–	–	–	–	–	·
Cn1c(=O)c2nc3ccccc3nc2n(C)c1=O	–	–	–	–	43	·
Cc1ccc(C(C)C)cc1S(=O)(=O)Nc1cccnc1	–	380	–	–	–	–
Cc1ccc(C(=O)C2Oc3ccccc3C3CC(c4ccc(C)cc4)=NN23)cc1 (centres undefined)	–	152	–	–	–	–
CCCN(C)C[C@H]1Oc2ncc(C#CCC(C)C)cc2C(=O)N([C@@H](C)CO)C[C@H]1C	–	–	–	–	–	·
Cc1ccc(S(=O)(=O)Nc2ccc3c(c2)C(=O)N([C@@H](C)CO)C[C@H](C)[C@@H](CN(C)C(=O)C2CCCCC2)OCCCC[C@H](C)O3)cc1	–	–	–	–	·	·
Cn1nc(C(=O)NNC(=O)c2ccccc2Br)c2ccccc2c1=O	–	–	–	237.1	–	·
